Calb biofilm kill: clotrimazole potentiators killing C. albicans biofilm, primary screen, 4-compound mixtures; C. albicans biofilm persisters + clotrimazole, fluorescence viability; primary screen in compound mixtures of four per well; inhibition, % at 7.6 µM; hit rate 0.02% among 120,000; AID 1242, 2008;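 active means inhibition above 30.3% in the primary screen of four-compound pools, then above 30% when the compound was retested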;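 further: compounds exposed to preformed 24 h biofilms for 48 h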
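Probe or stimulus – Clotrimazole 50 µg/mL co-treatment · System – C. albicans biofilms · Schedule – 24 h biofilm formation, then 48 h compound exposure, 37 °C · Evaluation – percent inhibition of biofilm viability · Technique – 2-h Alamar Blue fluorescence, 535/590 nm excitation/emission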
Calpain2 inh: inhibitors of pig calpain II, primary screen, biochemical, fluorogenic peptide substrate, 1536-well. purified calpain II, 30 min. inhibition, % at 16 µM. hit rate 0.37% among 220,000;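 active means inhibition above about 50%, limit read from the data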
Mcl1 Noxa PPI: Mcl-1/Noxa binding inhibitors, primary screen, biochemical, TR-FRET, 1536-well; hit rate 1.5% among 220,000; Induced myeloid leukemia cell differentiation protein Mcl-1 (Homo sapiens), Q07820; inhibition, % at 21.7 µM; AID 1022, 2008; TR-FRET Mcl-1/Noxa peptide binding, 2 h;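 active means compounds that cut the protein-peptide binding signal by more than 50% relative to plate controls in a single-dose test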;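 further: His-tagged Mcl-1 with rhodamine Noxa BH3 peptide and terbium anti-His antibody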
Target sequence (Q07820 whole entry, looked up): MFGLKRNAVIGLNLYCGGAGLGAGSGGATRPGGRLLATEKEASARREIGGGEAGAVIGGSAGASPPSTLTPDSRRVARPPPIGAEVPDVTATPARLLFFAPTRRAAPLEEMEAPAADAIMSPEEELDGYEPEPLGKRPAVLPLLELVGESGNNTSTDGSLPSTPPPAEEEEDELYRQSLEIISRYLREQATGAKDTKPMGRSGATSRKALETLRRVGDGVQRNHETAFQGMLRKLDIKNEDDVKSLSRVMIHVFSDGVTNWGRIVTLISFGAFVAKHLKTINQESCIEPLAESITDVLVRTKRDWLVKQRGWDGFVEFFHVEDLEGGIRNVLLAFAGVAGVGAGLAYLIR
Mcl1-Bid inh: Mcl-1/Bid binding inhibitors, primary screen, biochemical, TR-FRET, 1536-well; Induced myeloid leukemia cell differentiation protein Mcl-1 (Homo sapiens), Q07820; TR-FRET Mcl-1/Bid-Dy647 peptide binding; inhibition, % at 21.7 µM; hit rate 0.97% among 220,000; AID 1021, 2008;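 active means compounds that cut the binding signal by more than half at the single screening dose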;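 further: His-tagged Mcl-1 with europium anti-His antibody binding Bid BH3 peptide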
Arbovirus anti: antivirals against arbovirus infection, primary screen, cell-based, full library, 10K replicate subset; hit rate 0.37% among 200,000; inhibition, % at 10 µM; AID 1251, 2008; arbovirus infection cell-based antiviral screen; in the data active means inhibition above about 30%
Mcl-1 Bim block: inhibitors of Bim peptide binding to Mcl-1, primary screen, biochemical, bead-based flow cytometry, multiplex. Bim peptide-Mcl-1 binding. inhibition, % at 10 µM. hit rate 0.1% among 190,000. AID 1009, 2008; in the data active means inhibition above about 40%
Hits are given with their value. In the library only some 2.8% were active in any assay of this set; here they are far more common.

How did COc1cccc(C(=O)/C=C/Nc2ccc(S(=O)(=O)Nc3onc(C)c3C)cc2)c1 do in these assays?
Calb biofilm kill: inactive; Calpain2 inh: inactive; Mcl1 Noxa PPI: inactive; Mcl1-Bid inh: inactive; Arbovirus anti: inactive; Mcl-1 Bim block: 66

What do the screens show for `CS(=O)(=O)c1ccc(C(=O)NCCN2C(=O)S/C(=C\c3cccnc3)C2=O)cc1[N+](=O)[O-]`?
Calb biofilm kill: inactive; Calpain2 inh: inactive; Mcl1 Noxa PPI: 81; Mcl1-Bid inh: inactive; Arbovirus anti: inactive; Mcl-1 Bim block: inactive

How did CCOc1ccc(NC(=O)COn2nnc3ccc(S(=O)(=O)N4CCOCC4)cc32)cc1 do in these assays?
Calb biofilm kill: inactive; Calpain2 inh: inactive; Mcl1 Noxa PPI: 71; Mcl1-Bid inh: inactive; Arbovirus anti: inactive; Mcl-1 Bim block: inactive

Results for O=C1CC(c2ccco2)CC(O)=C1C=NCCN1CCN(C(=O)Nc2ccc(Cl)cc2)CC1 (stereo not drawn) ?
Calb biofilm kill: inactive; Calpain2 inh: inactive; Mcl1 Noxa PPI: inactive; Mcl1-Bid inh: inactive; Arbovirus anti: inactive; Mcl-1 Bim block: inactive

Results for COc1cc(-c2noc(-c3cccs3)n2)cc(OC)c1OC ?
Calpain2 inh: inactive; Mcl1 Noxa PPI: inactive; Mcl1-Bid inh: inactive; Arbovirus anti: inactive; Mcl-1 Bim block: inactive

How did CNC(=O)c1c(NC(=O)c2cc(-c3cc(C)c(C)cc3O)n[nH]2)sc2c1CCCC2 do in these assays?
Calb biofilm kill: inactive; Calpain2 inh: inactive; Mcl1 Noxa PPI: 60; Mcl1-Bid inh: inactive

How did O=C(O)CC(CCc1ccccc1)OC1OC(CO)C(O)C(O)C1O (stereo not drawn) do in these assays?
Calb biofilm kill: inactive; Calpain2 inh: inactive; Mcl1 Noxa PPI: 92; Mcl1-Bid inh: inactive

Results for O=C(O)c1nn(CCSc2ccccc2F)c(=O)c2ccccc12 ?
Calb biofilm kill: inactive; Calpain2 inh: inactive; Mcl1 Noxa PPI: inactive; Mcl1-Bid inh: inactive

What do the screens show for `Clc1ccc2nc(CN3CCCc4ccccc43)cn2c1`?
Calpain2 inh: inactive; Mcl1 Noxa PPI: inactive; Mcl1-Bid inh: 100; Arbovirus anti: inactive; Mcl-1 Bim block: inactive

Results for CN(C)S(=O)(=O)c1cccc(NC(=O)c2ccc3nccnc3c2)c1 ?
Calb biofilm kill: inactive; Calpain2 inh: inactive; Mcl1 Noxa PPI: inactive; Mcl1-Bid inh: inactive

Results for NC(=S)n1[nH]c(-c2ccc([N+](=O)[O-])cc2)c(N=Nc2ccccc2[N+](=O)[O-])c1=O ?
Calb biofilm kill: inactive; Calpain2 inh: inactive; Mcl1 Noxa PPI: 84; Mcl1-Bid inh: 90; Arbovirus anti: inactive; Mcl-1 Bim block: inactive

What do the screens show for `Oc1c(Br)cc(C=Nc2ccc3nc(-c4ccccc4)[nH]c3c2)c(O)c1Br`?
Calb biofilm kill: inactive; Calpain2 inh: inactive; Mcl1 Noxa PPI: 94; Mcl1-Bid inh: inactive; Arbovirus anti: inactive; Mcl-1 Bim block: inactive

Results for C#CCOCCOCCOCCNc1nc(N2CCN(C(=O)[C@H](CCC(=O)O)n3cc(C(N)Cc4ccc(O)cc4)nn3)CC2)nc(N2CCN(C(=O)[C@H](CCC(=O)O)n3cc(C(N)CC(C)C)nn3)CC2)n1 (stereo partly drawn) ?
Calb biofilm kill: inactive; Calpain2 inh: inactive; Mcl1 Noxa PPI: inactive; Mcl1-Bid inh: 59.8; Arbovirus anti: inactive; Mcl-1 Bim block: inactive

Results for COc1cccc(Nc2nnc(SCC(=O)Nc3sccc3C(N)=O)s2)c1 ?
Calb biofilm kill: inactive; Calpain2 inh: inactive; Mcl1 Noxa PPI: 60; Mcl1-Bid inh: inactive; Arbovirus anti: inactive; Mcl-1 Bim block: inactive

Results for CC1(OC(=O)c2ccc(Cl)nc2)C(=O)C=C2C=C3CCCN3C=C2C1=O (stereo not drawn) ?
Calb biofilm kill: inactive; Calpain2 inh: inactive; Mcl1 Noxa PPI: 59; Mcl1-Bid inh: inactive

What do the screens show for `N#Cc1c(NC(=O)/C=C/c2ccco2)sc2c1CCCC2`?
Calb biofilm kill: inactive; Calpain2 inh: inactive; Mcl1 Noxa PPI: inactive; Mcl1-Bid inh: inactive; Arbovirus anti: inactive; Mcl-1 Bim block: inactive

Results for CC(C)C(=O)NC(=S)N(Cc1ccccc1)Cc1ccccc1 ?
Calb biofilm kill: inactive; Calpain2 inh: inactive; Mcl1 Noxa PPI: inactive; Mcl1-Bid inh: inactive; Arbovirus anti: inactive; Mcl-1 Bim block: inactive

Results for O=C(N/N=C/c1ccccn1)c1cccs1 ?
Calb biofilm kill: inactive; Calpain2 inh: inactive; Mcl1 Noxa PPI: inactive; Mcl1-Bid inh: inactive; Arbovirus anti: inactive; Mcl-1 Bim block: inactive

How did Nc1nnc(-c2ccco2)s1 do in these assays?
Calpain2 inh: inactive; Mcl1 Noxa PPI: inactive; Mcl1-Bid inh: inactive; Arbovirus anti: inactive; Mcl-1 Bim block: inactive

What do the screens show for `Clc1ccc2nc(CN3CCCCC3)cn2c1`?
Calpain2 inh: inactive; Mcl1 Noxa PPI: inactive; Mcl1-Bid inh: inactive; Arbovirus anti: inactive; Mcl-1 Bim block: inactive

How did Cc1cnc(C(=O)OCC(=O)Nc2oc(-c3ccccc3)c(-c3ccccc3)c2C#N)cn1 do in these assays?
Calpain2 inh: inactive; Mcl1 Noxa PPI: 54; Mcl1-Bid inh: inactive; Arbovirus anti: inactive; Mcl-1 Bim block: inactive

How did COc1cc(C(=O)Nc2ccc(S(=O)(=O)N(C)c3ccccc3)cc2)cc(OC)c1OC do in these assays?
Calb biofilm kill: inactive; Calpain2 inh: inactive; Mcl1 Noxa PPI: inactive; Mcl1-Bid inh: inactive; Arbovirus anti: inactive; Mcl-1 Bim block: inactive

What do the screens show for `Nc1cc2c(cc1[N+](=O)[O-])OCCO2`?
Calb biofilm kill: inactive; Calpain2 inh: inactive; Mcl1 Noxa PPI: inactive; Mcl1-Bid inh: inactive; Arbovirus anti: inactive; Mcl-1 Bim block: inactive

How did Oc1ccccc1NCC(O)Cn1ccc2ccccc21 (stereo not drawn) do in these assays?
Calpain2 inh: inactive; Mcl1 Noxa PPI: 73.7; Mcl1-Bid inh: inactive; Arbovirus anti: inactive; Mcl-1 Bim block: inactive

How did Brc1ccc(C2=Nc3cccc4cccc(c34)N2)o1 do in these assays?
Calb biofilm kill: inactive; Calpain2 inh: inactive; Mcl1 Noxa PPI: 55.1; Mcl1-Bid inh: inactive; Arbovirus anti: inactive; Mcl-1 Bim block: inactive

Results for CC(=O)Nc1ccc(C(=O)OCC(=O)Nc2c(F)cccc2F)cc1 ?
Calb biofilm kill: inactive; Calpain2 inh: inactive; Mcl1 Noxa PPI: inactive; Mcl1-Bid inh: inactive

Results for [O-][n+]1c2c(nn1-c1ccccc1)/C(=N/O)CCC2 ?
Calb biofilm kill: inactive; Calpain2 inh: inactive; Mcl1 Noxa PPI: inactive; Mcl1-Bid inh: inactive; Arbovirus anti: inactive; Mcl-1 Bim block: inactive

How did Cc1nc(C)c(C(=O)Nc2ncc([N+](=O)[O-])s2)o1 do in these assays?
Calb biofilm kill: inactive; Calpain2 inh: inactive; Mcl1 Noxa PPI: 69; Mcl1-Bid inh: inactive; Arbovirus anti: inactive; Mcl-1 Bim block: inactive

How did Cc1cccc(OCCSc2nc3ncnc(N)c3[nH]2)c1 do in these assays?
Calb biofilm kill: inactive; Calpain2 inh: inactive; Mcl1 Noxa PPI: inactive; Mcl1-Bid inh: inactive; Arbovirus anti: inactive; Mcl-1 Bim block: inactive

Results for O=C1CN(C(=O)COC(=O)CNS(=O)(=O)/C=C/c2ccccc2)c2ccccc2N1 ?
Calb biofilm kill: inactive; Calpain2 inh: inactive; Mcl1 Noxa PPI: inactive; Mcl1-Bid inh: 58.4; Arbovirus anti: inactive; Mcl-1 Bim block: inactive

How did COc1cccc(NC(=O)CSc2nc3ccccc3n2C)c1 do in these assays?
Calb biofilm kill: inactive; Calpain2 inh: inactive; Mcl1 Noxa PPI: inactive; Mcl1-Bid inh: 85; Arbovirus anti: inactive; Mcl-1 Bim block: inactive
